Assay results taken from ChEMBL document CHEMBL3425408, “Design, synthesis, in vitro, and in vivo anticancer and antiangiogenic activity of novel 3-arylaminobenzofuran derivatives targeting the colchicine site on tubulin” (J Med Chem, 2015).
The source made the active and inactive calls. The rule behind the calls is not given here.

Assays:
[1] = Antiproliferative activity against human RS4:11 cells after 72 hrs by (3-(4,5-dimethylthiazol-2-yl)-2,5-diphenyltetrazolium bromide test; format: functional, cell-based; conditions: RS4-11, 72 h
Method in brief: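 Jurkat, RS4;11 and HL-60 cells grown in RPMI-1640; MCF-7, A549, HeLa and HT-29 cells grown in DMEM; both media with 10% FBS and penicillin/streptomycin. 8 × 10^3 cells per well were preincubated 18 h at 37 °C, 5% CO2, then exposed 72 h to a concentration range (DMSO ≤0.25%). Read-out was MTT; IC50 was taken against cells given the maximum DMSO. Mean ± SE of at least three experiments.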

[2] = test system: HUVEC; experiment: Cytotoxicity against human HUVEC cells after 72 hrs by MTT assay; format: cell-based
Method in brief: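 HUVECs were isolated from umbilical cord veins, kept in M200 with low-serum growth supplement and used at passages 1–6. […] Mean ± SEM of three separate experiments.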

[3] = test system: HeLa; experiment: Induction of cells cycle arrest in human HeLa cells assessed as cell arrest at G2/M phase at > 60 nM after 24 hrs by propidium iodide based flow cytometric analysis; format: functional
Method in brief: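 HeLa or Jurkat cells (5 × 10^5) treated 24 h. Cells fixed in ice-cold 70% ethanol, lysed with RNase A and 0.1% Triton X-100, and stained with propidium iodide. DNA content analyzed by flow cytometry to give cell-cycle phase distribution.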

[4] = test system: HeLa; experiment: Induction of cell cycle arrest in human HeLa cells assessed as decrease in cyclin B expression at 100 to 250 nM after 48 hrs by Western blot analysis; format: functional, cell-based
Method in brief: (§1)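 HeLa cells treated 24 or 48 h. Lysates cleared at 15000g, and 10 μg protein run on 7.5–15% SDS-PAGE and blotted to PVDF. Membranes blocked in 5% BSA and probed for cyclin B, p-cdc2 Tyr15 and cdc25c, then detected with peroxidase secondary and ECL. Blots stripped and reprobed for β-actin as loading control.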

[5] = test system: HeLa; experiment: Induction of cell cycle arrest in human HeLa cells assessed as increase in p-cdc2 Tyr15 expression at 250 nM after 24 hrs by Western blot analysis; format: functional, cell-based; method in brief: as §1
[6] = test system: HeLa; experiment: Effect on phosphatase cdc25 expression in human HeLa cells at 100 to 250 nM after 24 to 48 hrs by Western blot analysis; format: functional, cell-based; method in brief: as §1
[7] = test system: HeLa; experiment: Induction of apoptosis in human HeLa cells assessed as increase in ROS production at 100 to […] after 24 to 48 hrs by H2-DCFDA based flow cytometry; format: functional, cell-based
Method in brief: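 HeLa cells treated 24 or 48 h, then loaded with H2-DCFDA. ROS measured by flow cytometry. Three independent experiments.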

[8] = test system: HeLa; experiment: Induction of apoptosis in human HeLa cells assessed as caspase 9 activation at 100 to 250 nM by Western blot analysis; conditions: TDE = time-dependent effect
[9] = test system: HeLa; experiment: Induction of apoptosis in human HeLa cells assessed as reduction in Bcl2 expression at 100 to 250 nM after 48 hrs by Western blotting analysis
[10] = test system: Mus musculus; experiment: In vivo antitumor activity against mouse BNL 1ME A.7R.1 cells allografted in Balb/c mouse assessed as reduction in tumor growth at 10 mg/kg, ip up to 8 days relative to vehicle treated control; format: functional, organism-based; design: dose 10 mg/kg
Method in brief: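 Male Balb/c mice (8 weeks old) implanted s.c. in the dorsal region with 10^7 BNL 1ME A.7R.1 cells in PBS. Dosed i.p. daily from the second day at 5 or 10 mg/kg, in vehicle of 0.9% NaCl with 5% PEG 400 and 0.5% Tween 80 (7 μL/g). Tumors measured daily with calipers for 7 days, volume = AB²/2. Five mice per group.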

[11] = test system: Mus musculus; experiment: In vivo antitumor activity against mouse BNL 1ME A.7R.1 cells allografted in Balb/c mouse assessed as reduction in tumor growth at 5 mg/kg, ip up to 8 days relative to vehicle treated control; format: functional, organism-based; design: dose 5 mg/kg
Method in brief: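 Male Balb/c mice, 8 weeks old, received 10^7 BNL 1ME A.7R.1 cells in 200 μL PBS subcutaneously in the dorsal region. Mice were randomised into groups of 5 and dosed ip daily from day 2. Vehicle was 0.9% NaCl with 5% PEG 400 and 0.5% Tween 80, at 7 μL/g. Tumours were measured daily by caliper for 7 days; V = AB²/2.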

[12] = test system: HUVEC; experiment: Antivascular activity in HUVEC assessed as inhibition of endothelial cell migration to tumor site at 25 nM after 6 hrs by wound-healing assay; format: functional, cell-based; conditions: Homo sapiens
Method in brief: (§2)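 Scratch assay: confluent HUVEC monolayer on 0.1% collagen I wounded with a pipette tip and washed with PBS. Cells treated with compound and photographed at set times. Wound width measured in four areas and compared with the initial width to give gap closure. Three independent experiments.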

[13] = test system: HUVEC; experiment: Antivascular activity in HUVEC assessed as inhibition of endothelial cell migration to tumor site at 5 nM after 24 hrs by wound-healing assay; format: functional, cell-based; conditions: Homo sapiens; method in brief: as §2
[14] = test system: HUVEC; experiment: Antivascular activity in HUVEC assessed as distruption of capillary like tube formation at 5 to 25 nM after 1 hr by matrigel assay; format: functional, cell-based; conditions: Homo sapiens
Method in brief: (§3)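 Tube-disruption assay: HUVECs (passages 1–6) plated on gelled Matrigel and allowed 6 h to form capillary-like networks. Compound then added to the preformed networks for 1 or 3 h. Five fields per well photographed. Area covered, total network length, mesh number and branching points measured as percent change from complete-medium controls. Three independent experiments.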

[15] = test system: HUVEC; experiment: Antivascular activity in HUVEC assessed as distruption of capillary like tube formation at 5 to 25 nM after 3 hrs by matrigel assay; format: functional, cell-based; conditions: Homo sapiens; method in brief: as §3
[16] = test system: HUVEC; experiment: Cytotoxicity against HUVEC cells at 5 to 25 nM; format: cell-based; conditions: human, 0.025 µM
[17] = test system: Chorioallantoic membrane; experiment: Induction of blood vessel formation in chick embryo chorioallantoic membrane (CAM) at 100 pmol/egg; format: functional, tissue-based; conditions: Gallus gallus
[18] = test system: Chorioallantoic membrane; experiment: Antivascular activity in chick embryo chorioallantoic membrane (CAM) assessed as inhibition of FGF-induced blood vessel formation at 1 pmol/egg by microscopically measured on day 11; format: functional, tissue-based; conditions: Gallus gallus
Method in brief: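 CAM assay: alginate sponges carrying FGF plus compound (0.1–1.0 pmol per pellet) grafted onto the CAM of fertilized chicken eggs on day 11 of development. Blood vessels converging toward the implant counted under a stereomicroscope at 5× after 72 h (day 14). At least six eggs per group.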

[19] = Antivascular activity in mouse B16-BL6 cells allografted in C57/BL6 mouse assessed as reduction blood vessel formation in tumor measured at 30 mg/kg, ip after 24 hrs; format: functional; conditions: route intraperitoneal
Method in brief: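 C57BL/6 mice (6 weeks old) given 10^5 BL6-B16 melanoma cells s.c. in the dorsolateral flank in PBS. At 300 mm3 tumor volume, single i.p. dose of 30 mg/kg in DMSO. Tumors harvested 24 h later, frozen in OCT and cut into 4–5 μm sections. CD31-positive vessels counted in 5 fields per section (40× objective). Five mice per group.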

SMILES | IC50 [1] [nM] | IC50 [2] [nM] | Activity [3] [%] | Activity [4] | Activity [5] | Activity [6] | Activity [7] | Activity [8] | Activity [9] | Activity [10] | Activity [11] | Activity [12] | Activity [13] | Activity [14] | Activity [15] | Activity [16] | Activity [17] | inhibition [18] | inhibition in vivo at 30 mg/kg [19] [%]
CCOC(=O)c1oc2cc(OC)ccc2c1Nc1cc(OC)c(OC)c(OC)c1 | 100 | 220 | >70 | Active | Active | inactive | Active | tde | Active | – | – | – | – | – | – | – | – | – | –
COC(=O)c1oc2cc(OC)ccc2c1Nc1cc(OC)c(OC)c(OC)c1 | 0.3 | 750 | >70 | Active | Active | inactive | Active | tde | Active | Active | inactive | Active | Active | Active | Active | Non-toxic | inactive | Active | 20
